Calls of active or inactive are those of the source. The rule behind the calls is not given here.
Key:
[1] = molecular target: Core antigen (Hepatitis B virus) (UniProt Q03732); test: Inhibition of GFP-fused Hepatitis B Virus capsid expressed in HEK293T cells at 50 uM after 48 hrs relative to control; format: cell-based
Method in brief: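 BiFC assay: HBc fused to Venus fragments VN (1–154) and VC (155–239) were co-transfected into 293T cells, then compounds were added. The dose series used 0, 0.5, 5 and 50 μM; SAR used 50 μM as percent inhibition. After 48 h, reconstituted fluorescence was read as mean fluorescent intensity on a plate reader, with fluorescence microscopy images.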

[2] = Cytotoxicity against human HepG2.2.15 cells; format: cell-based, HepG2 2.2.15
[3] = test system: Hepatitis B virus; test: Antiviral activity against Hepatitis B virus infected in human HepG2.2.15 cells assessed as inhibition of viral replication after 7 days by RT-PCR analysis; format: functional, organism-based; conditions: for IC50: HepG2.2.15, 168 h

Sequence of Core antigen (Hepatitis B virus) (Q03732 as listed by the source): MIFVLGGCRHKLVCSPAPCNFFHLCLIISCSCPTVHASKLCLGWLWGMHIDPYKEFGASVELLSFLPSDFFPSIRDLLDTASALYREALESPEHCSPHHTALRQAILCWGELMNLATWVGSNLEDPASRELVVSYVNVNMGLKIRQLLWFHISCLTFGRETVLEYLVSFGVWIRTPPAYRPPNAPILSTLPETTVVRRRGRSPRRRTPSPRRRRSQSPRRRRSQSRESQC

| Structure (SMILES) | inhibition [1] | CC50 [2] | IC50 [3] | Activity [3] |
| --- | --- | --- | --- | --- |
| COc1ccc(Br)c(COC(c2ccccc2)c2cnc(NC(=O)c3cccs3)s2)c1 (stereo not drawn) | 45% |  |  |  |
| Clc1ccc(C(Oc2ccc3cc(Br)ccc3c2)c2cnc(NCC3CCOCC3)s2)cc1 (stereo not drawn) | 43% |  |  |  |
| O=S(=O)(Nc1ncc(C(Oc2ccc3cc(Br)ccc3c2)c2ccc(Cl)cc2)s1)c1ccc(Cl)cc1 (stereo not drawn) | 50% |  |  |  |
| COc1ccc(COC(c2ccccc2)c2cnc(NC(=O)c3cccs3)s2)cc1 (stereo not drawn) | 64% |  |  |  |
| CCCCC(CC)CNc1ncc(C(Oc2ccc3cc(Br)ccc3c2)c2ccc(Cl)cc2)s1 (stereo not drawn) | 55% |  |  |  |
| COc1ccc(C(=O)Nc2ncc(C(Oc3ccc4ccc(Br)cc4c3)c3ccc(S(C)(=O)=O)cc3)s2)cc1 (stereo not drawn) | inactive |  |  |  |
| CC(C)(C)OC(=O)Nc1ncc(C(Oc2cccc(C#N)c2)c2ccc(Cl)cc2)s1 (stereo not drawn) | inactive | > 50 µM |  |  |
| Cc1ccc(C(=O)Nc2ncc(Cc3ccc(F)cc3)s2)cc1 | 53% |  |  |  |
| O=C(Nc1ncc(Cc2ccc(F)cc2)s1)c1ccc(Cl)cc1Cl | inactive | > 50 µM |  |  |
| Cc1ccc(C(=O)Nc2ncc(C(Oc3ccc4cc(Br)ccc4c3)c3ccc(Cl)cc3)s2)cc1 (stereo not drawn) | 71% |  |  |  |
| O=S(=O)(Nc1ncc(C(Oc2ccc3cc(Br)ccc3c2)c2ccc(Cl)cc2)s1)c1ccccc1 (stereo not drawn) | 63% | > 50 µM | 2.32 µM |  |
| O=C(Nc1ncc(Cc2ccc(F)cc2)s1)C1CCCCC1 | inactive | > 50 µM |  |  |
| CC(=O)O[C@@H]1OC(C(=O)Nc2ncc(C(Oc3ccc4cc(Br)ccc4c3)c3ccc(Cl)cc3)s2)[C@@H](OC(C)=O)[C@@H](OC(C)=O)[C@H]1OC(C)=O (stereo partly drawn) | 40% |  |  |  |
| COc1ccc(C(=O)Nc2ncc(C(Oc3ccc4cc(Br)ccc4c3)c3ccc(Cl)cc3)s2)cc1 (stereo not drawn) | 54% | > 50 µM | 1.45 µM |  |
| N#Cc1cccc(C(=O)Nc2ncc(C(Oc3ccc4cc(Br)ccc4c3)c3ccc(Cl)cc3)s2)c1 (stereo not drawn) | 70% | > 50 µM |  |  |
| Cc1ccc(COC(c2ccccc2)c2cnc(NC(=O)c3cccs3)s2)cc1 (stereo not drawn) | 64% |  |  |  |
| COc1ccc(C(=O)Nc2ncc(C(Oc3ccc4cc(Br)ccc4c3)c3ccc(Br)cc3)s2)cc1 (stereo not drawn) | 78% | > 50 µM |  |  |
| O=C(Nc1ncc(Cc2ccc(Cl)cc2)s1)c1ccc(F)cc1F | inactive |  |  |  |
| CCCCCC(=O)Nc1ncc(C(Oc2ccc3cc(Br)ccc3c2)c2ccc(Cl)cc2)s1 (stereo not drawn) | inactive | > 50 µM |  |  |
| COCCc1ccc(OC(c2ccc(Cl)cc2)c2cnc(NC(=O)OC(C)(C)C)s2)cc1 (stereo not drawn) | inactive | > 50 µM |  |  |
| O=C(Nc1ncc(C(Oc2ccc3cc(Br)ccc3c2)c2ccc(Cl)cc2)s1)c1cccs1 (stereo not drawn) | 47% |  |  |  |
| CCN(CC)C(=O)Nc1ncc(C(Oc2ccc3cc(Br)ccc3c2)c2ccc(Cl)cc2)s1 (stereo not drawn) | 67% |  |  |  |
| CC(C)(C)C(=O)Nc1ncc(C(Oc2ccc3cc(Br)ccc3c2)c2ccc(Cl)cc2)s1 (stereo not drawn) | 47% |  |  |  |
| O=S(=O)(Nc1ncc(C(Oc2ccc3cc(Br)ccc3c2)c2ccc(Cl)cc2)s1)c1ccc(Cl)nc1 (stereo not drawn) | 30% |  |  |  |

| Structure (SMILES) | inhibition [1] | CC50 [2] | IC50 [3] | Activity [3] |
| --- | --- | --- | --- | --- |
| COc1ccc(C(=O)Nc2ncc(C(Nc3cccc4ccccc34)c3ccc(Cl)cc3)s2)cc1 (stereo not drawn) | 69% | > 50 µM | 6.85 µM |  |
| O=S(=O)(Nc1ncc(C(Oc2ccc3cc(Br)ccc3c2)c2ccc(Cl)cc2)s1)c1cccs1 (stereo not drawn) | 44% |  |  |  |
| Cc1ccc(C)c(S(=O)(=O)Nc2ncc(C(Oc3ccc4cc(Br)ccc4c3)c3ccc(Cl)cc3)s2)c1 (stereo not drawn) | inactive | > 50 µM |  |  |
| O=C(CCCCC(=O)Nc1ncc(Cc2ccc(F)cc2)s1)Nc1ncc(Cc2ccc(F)cc2)s1 | inactive | > 50 µM |  |  |
| Cc1cc(C(C)C)ccc1OC(c1ccc(Cl)cc1)c1cnc(NC(=O)OC(C)(C)C)s1 (stereo not drawn) | inactive | > 50 µM |  |  |
| O=C(Nc1ncc(Cc2ccc(Cl)cc2)s1)c1cccs1 | 59% | > 50 µM | 3.62 µM |  |
| CCOC(=O)CCCNc1ncc(C(Oc2ccc3cc(Br)ccc3c2)c2ccc(Cl)cc2)s1 (stereo not drawn) | 35% |  |  |  |
| O=C(Nc1ncc(C(OCc2ccc(Cl)cc2)c2ccccc2)s1)c1cccs1 (stereo not drawn) | 59% |  |  |  |
| O=C(Nc1ncc(C(Oc2ccc3cc(Br)ccc3c2)c2ccc(Cl)cc2)s1)c1ccc(F)cc1F (stereo not drawn) | 51% |  |  |  |
| O=C(Nc1ncc(C(Oc2ccc3cc(Br)ccc3c2)c2ccc(Cl)cc2)s1)c1ccccc1 (stereo not drawn) | 58% |  |  |  |
| O=S(=O)(Nc1ncc(C(Oc2ccc3cc(Br)ccc3c2)c2ccc(Cl)cc2)s1)c1cccc2nsnc12 (stereo not drawn) | 50% |  |  |  |
| O=C(Nc1ncc(C(Oc2ccc3cc(Br)ccc3c2)c2ccc(Cl)cc2)s1)C1CCOCC1 (stereo not drawn) | 66% |  |  |  |
| CCc1ccc(S(=O)(=O)Nc2ncc(C(Oc3ccc4cc(Br)ccc4c3)c3ccc(Cl)cc3)s2)cc1 (stereo not drawn) | inactive | > 50 µM |  |  |
| Cc1noc(C)c1C(=O)Nc1ncc(C(Oc2ccc3cc(Br)ccc3c2)c2ccc(Cl)cc2)s1 (stereo not drawn) | 64% |  |  |  |
| O=C(Nc1ncc(C(OCc2ccc(F)cc2Br)c2ccccc2)s1)c1cccs1 (stereo not drawn) | 27% |  |  |  |
| COc1ccc(C(=O)Nc2ncc(C(Sc3ccc4ccccc4c3)c3ccc(Cl)cc3)s2)cc1 (stereo not drawn) | 49% |  |  |  |
| O=S(=O)(Nc1ncc(C(Oc2ccc3cc(Br)ccc3c2)c2ccc(Cl)cc2)s1)c1ccc2c(c1)CCO2 (stereo not drawn) | inactive | > 50 µM |  |  |
| O=C(Nc1ncc(Cc2ccc(Br)cc2)s1)c1ccc2ccccc2c1 | inactive | > 50 µM |  |  |
| CC(C)(C)OC(=O)Nc1ncc(C(Oc2ccc3cc(Br)ccc3c2)c2ccc(Cl)cc2)s1 (stereo not drawn) | 55% | > 50 µM | 2.27 µM |  |
| O=C(Nc1ncc(Cc2ccc(Br)cc2)s1)c1cccs1 | inactive | > 50 µM |  |  |
| O=C(Nc1ncc(C(Oc2ccc3cc(Br)ccc3c2)c2ccc(Cl)cc2)s1)c1ccc(F)cc1 (stereo not drawn) | 50% |  |  |  |
| CC(C)(C)OC(=O)Nc1ncc(C(Oc2ccc(Cc3ccccc3)cc2)c2ccc(Cl)cc2)s1 (stereo not drawn) | inactive | > 50 µM |  |  |
| O=S(=O)(Nc1ncc(C(Oc2ccc3cc(Br)ccc3c2)c2ccc(Cl)cc2)s1)c1ccc2ccccc2c1 (stereo not drawn) | inactive | > 50 µM |  |  |
| COc1ccc(C(=O)Nc2ncc(C(Oc3ccc4cc(Br)ccc4c3)c3ccc(C#N)cc3)s2)cc1 (stereo not drawn) | inactive |  |  |  |

| Structure (SMILES) | inhibition [1] | CC50 [2] | IC50 [3] | Activity [3] |
| --- | --- | --- | --- | --- |
| COCCNc1ncc(C(Oc2ccc3cc(Br)ccc3c2)c2ccc(Cl)cc2)s1 (stereo not drawn) | 37% |  |  |  |
| CC(C)(C)OC(=O)Nc1ncc(C(Oc2ccc(Br)cc2)c2ccc(Cl)cc2)s1 (stereo not drawn) | inactive | > 50 µM |  |  |
| O=C(Nc1ncc(C(Oc2ccc3cc(Br)ccc3c2)c2ccc(Cl)cc2)s1)c1ccc(F)cc1Br (stereo not drawn) | 65% | > 50 µM | 3.55 µM |  |
| O=C(Nc1ncc(C(OCc2ccc(F)cc2F)c2ccccc2)s1)c1cccs1 (stereo not drawn) | 26% |  |  |  |
| O=C(Nc1ncc(C(Oc2ccc3cc(Br)ccc3c2)c2ccc(Cl)cc2)s1)C1CC1 (stereo not drawn) | 67% |  |  |  |
| COC(=O)CCCCNc1ncc(C(Oc2ccc3cc(Br)ccc3c2)c2ccc(Cl)cc2)s1 (stereo not drawn) | 40% |  |  |  |
| O=C(Nc1ncc(Cc2ccc(F)cc2)s1)c1ccc(Br)cc1 | inactive | > 50 µM |  |  |
| CC(C)(C)OC(=O)Nc1ncc(C(Oc2ccc(OCc3ccccc3)cc2)c2ccc(Cl)cc2)s1 (stereo not drawn) | inactive | > 50 µM |  |  |
| Cc1ccc(S(=O)(=O)Nc2ncc(C(Oc3ccc4cc(Br)ccc4c3)c3ccc(Cl)cc3)s2)c2ccccc12 (stereo not drawn) | inactive | > 50 µM |  |  |
| CCOC(=O)C1=C(CN2CCOCC2)NC(c2nccs2)=NC1c1ccc(F)cc1Br (stereo not drawn) |  |  |  | Dose-dependent effect |
| COc1ccc(C(=O)Nc2ncc(C(Oc3ccc4cc(Br)ccc4c3)c3ccc(F)cc3)s2)cc1 (stereo not drawn) | 76% | > 50 µM |  |  |
| O=C(Nc1ncc(Cc2ccc(F)cc2)s1)c1cccs1 |  | > 500 µM | 6.15 µM |  |
| O=C(Nc1ncc(C(Oc2ccc3cc(Br)ccc3c2)c2ccc(Cl)cc2)s1)C1CCCO1 (stereo not drawn) | 35% |  |  |  |
| O=C(Nc1ncc(C(OCc2ccc(Br)cc2)c2ccccc2)s1)c1cccs1 (stereo not drawn) | 64% |  |  |  |
| Cc1cc(Br)cc(OC(c2ccc(Cl)cc2)c2cnc(NC(=O)OC(C)(C)C)s2)c1 (stereo not drawn) | inactive | > 50 µM |  |  |
| O=C(Nc1ncc(C(Oc2ccc3cc(Br)ccc3c2)c2ccc(Cl)cc2)s1)c1ccc(Cl)nc1 (stereo not drawn) | 45% |  |  |  |
| O=C(Nc1ncc(C(OCc2ccc3ccccc3c2)c2ccccc2)s1)c1cccs1 (stereo not drawn) | 47% |  |  |  |
| CC(C)(C)OC(=O)Nc1ncc(C(Oc2ccc(F)c(Cl)c2)c2ccc(Cl)cc2)s1 (stereo not drawn) | inactive | > 50 µM |  |  |
| O=C(Nc1ncc(Cc2ccc(F)cc2)s1)c1ccccc1 | 60% |  |  |  |
| O=C(Nc1ncc(C(Oc2ccc3cc(Br)ccc3c2)c2ccc(Cl)cc2)s1)c1cc(F)c(F)cc1F (stereo not drawn) | 44% |  |  |  |
| COCCCNc1ncc(C(Oc2ccc3cc(Br)ccc3c2)c2ccc(Cl)cc2)s1 (stereo not drawn) | 38% |  |  |  |
| Clc1ccc(C(Oc2ccc3cc(Br)ccc3c2)c2cnc(NCC3CCCCC3)s2)cc1 (stereo not drawn) | 61% |  |  |  |
| O=C(Nc1ncc(C(Oc2ccc3cc(Br)ccc3c2)c2ccc(Cl)cc2)s1)c1ccc(Br)cc1 (stereo not drawn) | inactive | > 50 µM |  |  |
